Results taken from the RNAGym collection of RNA variant scans (doi:10.1038/nmeth.2970).

B1: GFP aptamer (parent)
chain: GCUUCUGGACUGCGAUGGGAGCACGAAACGUCGUGGCGCAAUUGGGUGGGGAAAGUCCUUAAAAGAGGGCCACCACAGAAGC

Variants of: B1
Assay: HiTS-RAP
Settings: with EGFP
Summary of the method: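 Aptamer templates containing a T7 promoter and ter site were sequenced on an Illumina GAIIx flowcell, transcribed in situ with T7 RNA polymerase and halted with GST-Tus for 30 minutes at 37°C. Clusters were imaged after 30 minutes at room temperature with EGFP-mOrange at 0.04 nM to 625 nM in fivefold steps. Kd was obtained from per-lane weighted Hill fits to decay-corrected, sequencing-normalised, per-sequence mean intensities, geometrically averaged over lanes. Three lanes entered that average, and non-rising sequences were given 125 nM.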

Row | Variant | Kd [nM]
1 | G81U | 4.53
2 | G81A | 5.44
3 | G81C | 14.1
4 | C82U | 4.16
5 | C82A | 3.36
6 | C82G | 10.1
